Compound activity as filed in PubChem BioAssay.
In the library only some 0.72% were active in any assay of this set; here they are far more common.
bIAP act – bovine intestinal alkaline phosphatase activators, primary screen, biochemical, bovine IAP, CDP-star luminescence; alkaline phosphatase, intestinal [Bos taurus]; purified bovine IAP, 30 min; hits give high values; fold of DMSO-control signal, blank-subtracted; activation factor at 20 µM; 0.17% of 200,000 active;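 active means activation factor of 2 or more at 20 µM, a signal rise over negative controls twice the positive control's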
mIAP activ – activators of mouse IAP, primary screen, biochemical, luminescence, uHTS. AID 2805, 2010. 0.24% of 330,000 active. activation factor at 10 µM. muIAP, CDP-Star luminescence, 30 min; hits give high values; 1 = vehicle-only enzyme signal, 0 = enzyme-free wells;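 active means activation factor of at least 2 at 20 µM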
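also added = chemiluminescent substrate CDP-Star | test system = mouse IAP enzyme | signal = chemiluminescence readout | compound = DMSO-dissolved test compounds | incubation = 30 min at room temperature | benchmarks = DMSO wells, no-enzyme wells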
hIAP block – human IAP inhibitors, primary screen, biochemical, luminescence, uHTS. 0.12% of 330,000 active. AID 2544, 2010. purified IAP, CDP-Star luminescence, 30 min. inhibition, % at 10 µM;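 active means inhibition reaching a set limit with compound at 10 µM in the primary screen, cut at about 35% in these data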
Target sequence (P09923 whole entry, looked up): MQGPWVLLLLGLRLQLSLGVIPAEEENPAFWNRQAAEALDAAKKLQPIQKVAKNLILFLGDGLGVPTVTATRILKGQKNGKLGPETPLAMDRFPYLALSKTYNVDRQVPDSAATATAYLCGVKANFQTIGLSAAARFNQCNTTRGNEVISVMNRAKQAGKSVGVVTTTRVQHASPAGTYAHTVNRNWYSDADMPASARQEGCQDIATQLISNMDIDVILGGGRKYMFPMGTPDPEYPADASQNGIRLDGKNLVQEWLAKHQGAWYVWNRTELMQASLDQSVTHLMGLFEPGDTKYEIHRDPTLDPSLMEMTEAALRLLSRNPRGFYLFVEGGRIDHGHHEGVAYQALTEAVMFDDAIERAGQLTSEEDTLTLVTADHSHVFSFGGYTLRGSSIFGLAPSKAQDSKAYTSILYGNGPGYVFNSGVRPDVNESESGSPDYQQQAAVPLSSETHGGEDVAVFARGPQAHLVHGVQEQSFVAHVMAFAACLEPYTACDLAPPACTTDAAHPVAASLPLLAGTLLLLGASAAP
hIAP act – human IAP activators, primary screen, biochemical, luminescence, uHTS; Intestinal-type alkaline phosphatase (Homo sapiens), P09923; purified human IAP, CDP-Star luminescence, 30 min; hits give high values; 1 = vehicle-only enzyme, 0 = enzyme-free background; activation factor at 10 µM; 0.16% of 330,000 active;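 active means activation factor of the enzyme at least 2-fold when tested at 20 µM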
mIAP block – inhibitors of mouse IAP, primary screen, biochemical, luminescence, uHTS | intestinal alkaline phosphatase [Mus musculus] | purified mouse IAP, CDP-Star luminescence, 30 min | 0.2% of 330,000 active | inhibition, % at 10 µM | AID 2806, 2010;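 active means inhibition of at least 40% at 10 µM in the primary screen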
bIAP inhibitor – bovine intestinal alkaline phosphatase inhibitors, primary screen, selectivity assay for TNAP inhibitor project, biochemical, bovine IAP, CDP-star luminescence; alkaline phosphatase, intestinal [Bos taurus]; purified bovine IAP, 30 min; inhibition, % at 20 µM; 190,000 tested, under 10 active; AID 1019, 2008;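 active means over 50% inhibition of intestinal alkaline phosphatase at 20 µM in the single-dose screen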
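Incubation: 30 min reaction at room temperature / Material: purified bovine intestinal alkaline phosphatase (IAP) enzyme / Input: enzyme at 1/65,000,000 dilution / Dosing: 20 µM single dose / Signal: CDP-star luminescence signal / Reagent: CDP-star chemiluminescent phosphatase substrate, 30 µM final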
mIAP inh conf – inhibitors of mouse IAP, confirmation, biochemical, luminescence, single concentration; shares compounds with mIAP block; inhibition, % at 10 µM; 4.7% of 11,000 active; purified mouse IAP, CDP-Star luminescence, 30 min; AID 434971, 2010;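 active means inhibition of at least 40% at 10 µM in either of the two replicates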
Hits are given with their value; i = inactive; nt = not tested or not shown.

SMILES	bIAP act	mIAP activ	hIAP block	hIAP act	mIAP block	bIAP inhibitor	mIAP inh conf
Cc1cc(C)c(S(=O)(=O)Nc2ccc(O)c(Sc3ncn[nH]3)c2)cc1C	nt	i	i	i	79	nt	86
O=C(O)c1ccccc1-c1ccc(/C=c2\sc3nc4cc(Br)cnc4n3c2=O)o1	i	i	i	i	78	i	75
COc1cccc(N2CCN(C(C)C(=O)NC34CC5CC(CC(C5)C3)C4)CC2)c1 (stereo unspecified)	nt	i	i	i	i	nt	nt
COC(=O)C/C=N/N=C1/NC(=O)/C(=C/C(=O)O)S1	nt	i	i	i	54	nt	42
O=C(CSc1n[nH]c(-c2ccccc2)n1)c1ccc(O)c(O)c1	i	i	i	i	65	nt	69
O=C1/C(=C\c2ccco2)SC(=S)N1c1ccccc1	i	i	i	i	64	i	57
COc1cccc(C2(c3cccc(OC)c3)CC2C(=O)Nc2cccc3ccccc23)c1 (stereo unspecified)	i	i	i	i	i	i	nt
O=C(OCC(=O)N1CCCC1=O)c1ccc(Cl)cc1[N+](=O)[O-]	nt	i	i	i	i	nt	nt
CCN(CC)S(=O)(=O)c1ccc(NC(=O)Nc2cccc(C(F)(F)F)c2)cc1	i	2.81	i	i	i	i	i
O=C(CCNS(=O)(=O)c1ccc2[nH]c(=O)oc2c1)NCc1ccccc1	nt	i	i	i	i	nt	nt
C[C@H](CO)N1C[C@H](C)[C@@H](CN(C)C(=O)NC2CCCCC2)Oc2ccc(NC(=O)Nc3ccccc3)cc2C1=O	nt	2.6	i	i	i	nt	i
CC(C)(C)NC(=O)NC(=O)CN1C(=O)NC(c2ccccc2)(c2ccccc2)C1=O	nt	i	i	i	i	nt	nt
CC1(C)OC(=O)C(=Cc2ccc(-c3ccc(S(N)(=O)=O)cc3)o2)C(=O)O1	i	i	i	i	64	i	79
COc1ccccc1CNC(=O)CCNS(=O)(=O)c1ccc2[nH]c(=O)oc2c1	nt	i	i	i	41	nt	75
COC(=O)c1ccc(OC(=O)C23CCC(C)(C(=O)O2)C3(C)C)cc1 (stereo unspecified)	i	i	i	i	i	i	nt
CCCC(=O)Nc1nnc(-c2ccco2)s1	i	i	i	i	i	i	nt
O=C(Cc1ccc(Cl)cc1)Nc1ccc(Br)cn1	nt	i	i	i	i	nt	nt
CSCC[C@H](NC(=O)[C@H]1N2C(=O)c3ccccc3C2SC1(C)C)C(=O)NCc1ccncc1 (stereo partly specified)	nt	i	i	i	i	nt	nt
O=C1/C(=C/C=C/c2ccco2)SC(=S)N1NS(=O)(=O)c1ccccc1	nt	i	i	i	84	nt	91
O=C1OC(c2ccccc2)c2ccc3ccccc3c21 (stereo unspecified)	i	i	i	i	i	i	nt
CC(=O)c1cccc(NS(=O)(=O)c2ccc(C(=O)Nc3ccccc3)cc2)c1	nt	i	i	i	i	nt	nt
CN(C(=O)CSc1nc(N)cc(N)n1)C1CCS(=O)(=O)C1 (stereo unspecified)	nt	i	i	i	i	nt	nt
CCCN(C(=O)CSc1nc(C2CC2)n(-c2ccccc2)n1)C1CCS(=O)(=O)C1 (stereo unspecified)	nt	i	i	i	i	nt	nt
Cc1ccc(CN2CCC(c3nc4ccc(Cl)cc4[nH]3)CC2)cc1	i	i	i	i	i	i	nt
O=C(CN1C(=O)/C(=C/c2ccccc2)SC1=S)NNC(=O)c1ccccc1O	i	i	i	i	41	i	43
SMILES	bIAP act	mIAP activ	hIAP block	hIAP act	mIAP block	bIAP inhibitor	mIAP inh conf
N=C1/C(=C\c2ccc(SCc3ccco3)o2)C(=O)N=C2SC=NN12	i	i	i	i	69	i	76
CCCCCCn1ccc(=N)cc1	i	i	i	i	i	i	nt
CC(=C\c1ccccc1)/C=C1/SC(=S)N(C(C(=O)O)C(C)C)C1=O (stereo unspecified)	i	nt	nt	nt	nt	i	nt
Cc1nc2ccccn2c1C(=O)NNC(=S)Nc1ccc(Cl)cc1	i	i	i	i	i	i	nt
c1ccc(-n2ncc3c2ncn2nnnc32)cc1	i	i	i	i	i	i	nt
Cc1cc(=O)oc(C)c1C(=O)NNC(=O)C1(C)CC1Br (stereo unspecified)	nt	i	i	i	i	nt	nt
C[C@H](CO)N1C[C@H](C)[C@@H](CN(C)C(=O)Nc2ccccc2)Oc2ccc(NC(=O)Nc3ccccc3)cc2C1=O	nt	3.1	i	i	i	nt	i
